Measured values from ChEMBL document CHEMBL3608281, “Synthesis and biological evaluation of novel 3,9-substituted β-carboline derivatives as anticancer agents” (Bioorg Med Chem Lett, 2015).
Activity calls are given as the source filed them. The rule behind the calls is not given here.

Columns and labels:
[1] = test system: HL-60; assay: Cytotoxicity against human HL60 cells incubated for 48 hrs by MTT assay; format: functional, cell-based; conditions: HL-60, 48 h
In short: (§1)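 Human tumour lines (HL-60 leukemia, Hep3B liver, H460 lung, A498 renal, COLO205 colon, 2774 and SK-OV-3 ovarian) and normal Detroit 551 skin fibroblasts were exposed to a range of concentrations for 48 h. IC50 is the concentration giving 50% proliferation inhibition, as the mean of three independent determinations.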

[2] = Cytotoxicity against human Hep3B cells incubated for 48 hrs by MTT assay; format: functional, cell-based, Hep 3B2; in short: as §1
[3] = Cytotoxicity against human H460 cells incubated for 48 hrs by MTT assay; format: functional, cell-based; conditions: NCI-H460, 48 h; in short: as §1
[4] = test system: A498; assay: Cytotoxicity against human A498 cells incubated for 48 hrs by MTT assay; format: functional, cell-based; conditions: A498, 48 h
[5] = test system: COLO 205; assay: Cytotoxicity against human COLO205 cells incubated for 48 hrs by MTT assay; format: functional, cell-based; conditions: COLO 205, 48 h; in short: as §1
[6] = Cytotoxicity against human 2774 cells incubated for 48 hrs by MTT assay; format: functional, cell-based; in short: as §1
[7] = test system: SK-OV-3; assay: Cytotoxicity against human SKOV3 cells incubated for 48 hrs by MTT assay; format: functional, cell-based; conditions: SK-OV-3, 48 h; in short: as §1
[8] = test system: Detroit 551; assay: Cytotoxicity against human Detroit 551 cells incubated for 48 hrs by MTT assay; format: cell-based; conditions: Detroit 551, 48 h; in short: as §1
[9] = test system: HL-60; assay: Induction of cell morphology changes in human HL60 cells assessed as induction of nuclear shrinkage at 5 uM incubated for 24 hrs by a phase-contrast microscopy; format: functional, cell-based
In short: (§2)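 HL-60 cells were treated at 1, 5 and 10 μM for 24 h and 48 h and examined microscopically for nuclear shrinkage and apoptotic bodies.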

[10] = test system: HL-60; assay: Induction of cell morphology changes in human HL60 cells assessed as induction of appearance apoptotic bodies at 5 uM incubated for 24 hrs by a phase-contrast microscopy; format: functional, cell-based; in short: as §2
[11] = test system: HL-60; assay: Induction of cell cycle arrest in human HL60 cells assessed as accumulation at subG1 phase at 1 uM incubated for 48 hrs by propidium iodide staining based flow cytometry (reference value: 2.5%); format: functional
[12] = test system: HL-60; assay: Induction of cell cycle arrest in human HL60 cells assessed as accumulation at G0/G1 phase at 1 uM incubated for 48 hrs by propidium iodide staining based flow cytometry (reference value: 39.51%); format: functional
[13] = test system: HL-60; assay: Induction of cell cycle arrest in human HL60 cells assessed as accumulation at S phase at 1 uM incubated for 48 hrs by propidium iodide staining based flow cytometry (reference value: 43.72%); format: functional
[14] = test system: HL-60; assay: Induction of cell cycle arrest in human HL60 cells assessed as accumulation at G2/M phase at 1 uM incubated for 48 hrs by propidium iodide staining based flow cytometry (reference value: 16.77%); format: functional
[15] = test system: HL-60; assay: Induction of cell cycle arrest in human HL60 cells assessed as accumulation at subG1 phase at 5 uM incubated for 48 hrs by propidium iodide staining based flow cytometry (reference value: 2.5%); format: functional
[16] = test system: HL-60; assay: Induction of cell cycle arrest in human HL60 cells assessed as accumulation at G0/G1 phase at 5 uM incubated for 48 hrs by propidium iodide staining based flow cytometry (reference value: 39.51%); format: functional
[17] = test system: HL-60; assay: Induction of cell cycle arrest in human HL60 cells assessed as accumulation at S phase at 5 uM incubated for 48 hrs by propidium iodide staining based flow cytometry (reference value: 43.72%); format: functional
[18] = test system: HL-60; assay: Induction of cell cycle arrest in human HL60 cells assessed as accumulation at G2/M phase at 5 uM incubated for 48 hrs by propidium iodide staining based flow cytometry (reference value: 16.77%); format: functional
[19] = test system: HL-60; assay: Induction of cell cycle arrest in human HL60 cells assessed as accumulation at subG1 phase at 10 uM incubated for 48 hrs by propidium iodide staining based flow cytometry (reference value: 2.5%); format: functional
[20] = test system: HL-60; assay: Induction of cell cycle arrest in human HL60 cells assessed as accumulation at G0/G1 phase at 10 uM incubated for 48 hrs by propidium iodide staining based flow cytometry (reference value: 39.51%); format: functional
[21] = test system: HL-60; assay: Induction of cell cycle arrest in human HL60 cells assessed as accumulation at S phase at 10 uM incubated for 48 hrs by propidium iodide staining based flow cytometry (reference value: 43.72%); format: functional
[22] = test system: HL-60; assay: Induction of cell cycle arrest in human HL60 cells assessed as accumulation at G2/M phase at 10 uM incubated for 48 hrs by propidium iodide staining based flow cytometry (reference value: 16.77%); format: functional
[23] = test system: HL-60; assay: Induction of cell cycle arrest in human HL60 cells assessed as accumulation at subG1 phase incubated for 48 hrs by propidium iodide staining based flow cytometry; format: functional
[24] = test system: HL-60; assay: Induction of apoptosis in human HL60 cells assessed as early apoptotic cells level at 5 uM incubated for 24 hrs by annexin V/propidium iodide staining based flow cytometry (reference value: 0%); format: functional
[25] = test system: HL-60; assay: Induction of apoptosis in human HL60 cells assessed as late apoptotic cells level at 5 uM incubated for 24 hrs by annexin V/propidium iodide staining based flow cytometry (reference value: 0.4%); format: functional
[26] = test system: HL-60; assay: Induction of apoptosis in human HL60 cells assessed as early apoptotic cells level at 5 uM incubated for 48 hrs by annexin V/propidium iodide staining based flow cytometry (reference value: 0%); format: functional
[27] = test system: HL-60; assay: Induction of apoptosis in human HL60 cells assessed as late apoptotic cells level at 5 uM incubated for 48 hrs by annexin V/propidium iodide staining based flow cytometry (reference value: 0.4%); format: functional
[28] = test system: HL-60; assay: Induction of apoptosis in human HL60 cells assessed as upregulation of caspase-3 protein expression at 5 uM incubated for 24 hrs and 48 hrs by Western blotting method; format: functional, cell-based
In short: (§3)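 HL-60 cells were exposed to 5 μM for 24 and 48 h. Lysates were immunoblotted for Fas, DR4, DR5, FasL, TRAIL, Bax, Bcl-2, caspase-9, caspase-3 and PARP (cleavage), with β-actin as loading control.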

[29] = test system: HL-60; assay: Induction of apoptosis in human HL60 cells assessed as upregulation of caspase-9 protein expression at 5 uM incubated for 24 hrs and 48 hrs by Western blotting method; format: functional, cell-based; in short: as §3
[30] = test system: HL-60; assay: Induction of apoptosis in human HL60 cells assessed as induction of PARP cleavage at 5 uM incubated for 24 hrs and 48 hrs by Western blotting method; format: functional, cell-based; in short: as §3
[31] = test system: HL-60; assay: Induction of apoptosis in human HL60 cells assessed as induction of AIF protein release into cytosol at 5 uM incubated for 24 hrs and 48 hrs by Western blotting method; format: functional, cell-based
[32] = test system: HL-60; assay: Induction of apoptosis in human HL60 cells assessed as induction of endonuclease-G protein release into cytosol at 5 uM incubated for 24 hrs and 48 hrs by Western blotting method; format: functional, cell-based
[33] = test system: HL-60; assay: Induction of apoptosis in human HL60 cells assessed as induction of Apaf-1 protein release into cytosol at 5 uM incubated for 24 hrs and 48 hrs by Western blotting method; format: functional, cell-based
[34] = test system: HL-60; assay: Induction of apoptosis in human HL60 cells assessed as induction of cytochrome-c protein release into cytosol at 5 uM incubated for 24 hrs and 48 hrs by Western blotting method; format: functional, cell-based
[35] = test system: HL-60; assay: Induction of apoptosis in human HL60 cells assessed as reduction in Bcl-2 protein level at 5 uM incubated for 24 hrs and 48 hrs by Western blotting method; format: functional, cell-based; in short: as §3
[36] = test system: HL-60; assay: Induction of apoptosis in human HL60 cells assessed as increase in Bax protein level at 5 uM incubated for 24 hrs and 48 hrs by Western blotting method; format: functional, cell-based; in short: as §3
[37] = test system: HL-60; assay: Increase in Fas protein expression in human HL60 cells at 5 uM incubated for 24 hrs and 48 hrs by Western blotting method; format: functional, cell-based; in short: as §3
[38] = test system: HL-60; assay: Increase in DR4 protein expression in human HL60 cells at 5 uM incubated for 24 hrs and 48 hrs by Western blotting method; format: functional, cell-based; in short: as §3
[39] = test system: HL-60; assay: Increase in DR5 protein expression in human HL60 cells at 5 uM incubated for 24 hrs and 48 hrs by Western blotting method; format: functional, cell-based; in short: as §3
[40] = test system: HL-60; assay: Increase in FasL protein expression in human HL60 cells at 5 uM incubated for 24 hrs and 48 hrs by Western blotting method; format: functional, cell-based; in short: as §3
[41] = test system: HL-60; assay: Increase in TRAIL protein expression in human HL60 cells at 5 uM incubated for 24 hrs and 48 hrs by Western blotting method; format: functional, cell-based; in short: as §3
[42] = test system: COLO 205; assay: Cytotoxicity against human COLO205 cells; format: functional, cell-based
[43] = test system: HL-60; assay: Cytotoxicity against human HL60 cells; format: functional, cell-based

SMILES: OCc1cc2c3ccccc3nc-2c[nH]1
- IC50 [1]: > 100 µM
- IC50 [2]: > 100 µM
- IC50 [3]: > 100 µM
- IC50 [4]: > 100 µM
- IC50 [5]: > 100 µM
- IC50 [6]: > 100 µM
- IC50 [7]: > 100 µM
- IC50 [8]: > 100 µM

SMILES: CCOC(=O)c1cc2c3ccccc3n(Cc3ccc(F)cc3)c2cn1
- IC50 [1]: > 100 µM
- IC50 [2]: > 100 µM
- IC50 [3]: > 100 µM
- IC50 [4]: 50.4 µM
- IC50 [5]: > 100 µM
- IC50 [6]: > 100 µM
- IC50 [7]: > 100 µM
- IC50 [8]: > 100 µM

SMILES: COc1ccccc1Cn1c2ccccc2c2cc(C(=O)O)ncc21
- IC50 [1]: 4 µM
- IC50 [2]: 6.7 µM
- IC50 [3]: 8 µM
- IC50 [4]: 7.5 µM
- IC50 [5]: 32.5 µM
- IC50 [6]: 12.6 µM
- IC50 [7]: 21.4 µM
- IC50 [8]: > 100 µM
- Activity [9]: Active
- Activity [10]: Active
- Activity [11]: 9.83%
- Activity [12]: 34.67%
- Activity [13]: 49.22%
- Activity [14]: 16.11%
- Activity [15]: 14.55%
- Activity [16]: 37.39%
- Activity [17]: 50.19%
- Activity [18]: 12.42%
- Activity [19]: 17.79%
- Activity [20]: 55.62%
- Activity [21]: 39.4%
- Activity [22]: 4.98%
- Activity [23]: Dose-dependent effect
- Activity [24]: 37.9%
- Activity [25]: 27.9%
- Activity [26]: 46.6%
- Activity [27]: 38.6%
- Activity [28]: Active
- Activity [29]: Active
- Activity [30]: Active
- Activity [31]: Active
- Activity [32]: Active
- Activity [33]: Active
- Activity [34]: Active
- Activity [35]: Active
- Activity [36]: Active
- Activity [37]: inactive
- Activity [38]: inactive
- Activity [39]: inactive
- Activity [40]: inactive
- Activity [41]: inactive

SMILES: COc1cc(Cn2c3ccc(C(C)=O)cc3c3cccnc32)cc(OC)c1OC
- IC50 [42]: 0.52 µM
- IC50 [43]: 0.03 µM

SMILES: CCOC(=O)c1cc2c3ccccc3n(Cc3cccnc3)c2cn1
- IC50 [1]: > 100 µM
- IC50 [2]: > 100 µM
- IC50 [3]: > 100 µM
- IC50 [4]: > 100 µM
- IC50 [5]: > 100 µM
- IC50 [6]: > 100 µM
- IC50 [7]: > 100 µM
- IC50 [8]: > 100 µM
